Active and inactive are the calls of the source. No cut-off for these calls is given here.
How the values were obtained:
[1] = molecular target: Hepatocyte growth factor receptor (Mus musculus) (UniProt P16056); test: Inhibition of TPR-MET autophosphorylation in mouse NIH3T3 cells after 4 hrs by Western blotting; format: cell-based
In short: (§1)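 Exponentially growing cells were treated with compound for 4 h at 37 °C and lysed in SDS sample buffer. Lysates were run on 10% SDS-PAGE and blotted to nitrocellulose. Blots were probed for phospho-c-Met and total c-Met, with GAPDH as loading control, and detected by ECL.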

NIH3T3 [2] = test: Antiproliferative activity against mouse NIH/3T3 cells expressing TPR-Met after 72 hrs; format: functional, cell-based; conditions: NIH3T3, 72 h
In short: (§2)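 Cells were seeded and exposed next day to a range of compound concentrations for 72 h. Proliferation was read by sulforhodamine B or MTT assay, and IC50 derived.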

NIH3T3 [3] = test: Antiproliferative activity against mouse NIH/3T3 cells after 72 hrs; format: functional, cell-based; conditions: NIH3T3, 72 h; in short: as §2
[4] = AUC (0 to infinity) in mouse at 20 mg/kg, po; format: ADME, organism-based; parameters: dose 20 mg/kg, route oral, time infinity; conditions: plasma
In short: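 Mice dosed orally at 20 mg/kg in DMSO/Tween 80/normal saline vehicle; plasma concentration-time profile used to derive AUC0-∞. Values are the average of three runs.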

[5] = molecular target: Mast/stem cell growth factor receptor Kit (Homo sapiens, UniProt P10721); test: Inhibition of c-Kit
In short: (§3)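 ELISA on plates precoated with 20 μg/mL poly(Glu,Tyr) 4:1. Buffer: 10 μM ATP, 50 mM HEPES pH 7.4, 50 mM MgCl2, 0.5 mM MnCl2, 0.2 mM Na3VO4, 1 mM DTT, compound in 1% DMSO. Purified kinase was added and incubated 60 min at 37 °C. Phosphotyrosine was detected with PY99 then HRP anti-mouse IgG, o-phenylenediamine, A490. IC50 was taken from inhibition curves.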

[6] = molecular target: Platelet-derived growth factor receptor alpha (Homo sapiens, UniProt P16234); test: Inhibition of PDGFRalpha; in short: as §3
Sequence of Platelet-derived growth factor receptor alpha (P16234 whole entry): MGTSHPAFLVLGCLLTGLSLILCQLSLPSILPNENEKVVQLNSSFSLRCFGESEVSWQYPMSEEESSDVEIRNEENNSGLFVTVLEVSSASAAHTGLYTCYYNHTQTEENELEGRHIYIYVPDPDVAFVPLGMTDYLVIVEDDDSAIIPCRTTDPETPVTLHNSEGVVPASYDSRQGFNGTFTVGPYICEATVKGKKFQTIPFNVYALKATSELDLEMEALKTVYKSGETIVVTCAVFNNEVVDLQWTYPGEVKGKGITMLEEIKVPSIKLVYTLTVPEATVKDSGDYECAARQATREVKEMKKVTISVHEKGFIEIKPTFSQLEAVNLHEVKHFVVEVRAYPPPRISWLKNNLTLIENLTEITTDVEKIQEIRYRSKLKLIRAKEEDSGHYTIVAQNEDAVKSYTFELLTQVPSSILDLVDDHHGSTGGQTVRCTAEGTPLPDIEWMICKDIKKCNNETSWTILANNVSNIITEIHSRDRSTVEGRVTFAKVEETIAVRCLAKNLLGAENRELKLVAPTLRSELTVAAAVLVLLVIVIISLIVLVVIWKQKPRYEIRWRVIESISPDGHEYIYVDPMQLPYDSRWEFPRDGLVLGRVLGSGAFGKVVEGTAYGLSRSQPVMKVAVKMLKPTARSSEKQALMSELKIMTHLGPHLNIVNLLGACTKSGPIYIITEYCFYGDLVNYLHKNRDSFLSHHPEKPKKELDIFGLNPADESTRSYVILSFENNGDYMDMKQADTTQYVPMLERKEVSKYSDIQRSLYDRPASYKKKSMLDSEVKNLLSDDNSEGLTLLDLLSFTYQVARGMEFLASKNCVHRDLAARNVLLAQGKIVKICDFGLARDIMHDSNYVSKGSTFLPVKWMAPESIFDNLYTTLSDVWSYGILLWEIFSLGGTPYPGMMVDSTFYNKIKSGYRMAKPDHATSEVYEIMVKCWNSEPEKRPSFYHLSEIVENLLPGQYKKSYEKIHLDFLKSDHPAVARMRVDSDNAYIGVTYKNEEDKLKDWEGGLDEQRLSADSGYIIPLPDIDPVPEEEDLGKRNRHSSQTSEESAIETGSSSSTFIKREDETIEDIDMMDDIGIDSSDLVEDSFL

[7] = molecular target: Proto-oncogene tyrosine-protein kinase receptor Ret (Homo sapiens, UniProt P07949); test: Inhibition of RET
[8] = molecular target: Receptor tyrosine-protein kinase erbB-2 (Homo sapiens, UniProt P04626); test: Inhibition of ErbB2; in short: as §3
Sequence of Receptor tyrosine-protein kinase erbB-2 (P04626 whole entry): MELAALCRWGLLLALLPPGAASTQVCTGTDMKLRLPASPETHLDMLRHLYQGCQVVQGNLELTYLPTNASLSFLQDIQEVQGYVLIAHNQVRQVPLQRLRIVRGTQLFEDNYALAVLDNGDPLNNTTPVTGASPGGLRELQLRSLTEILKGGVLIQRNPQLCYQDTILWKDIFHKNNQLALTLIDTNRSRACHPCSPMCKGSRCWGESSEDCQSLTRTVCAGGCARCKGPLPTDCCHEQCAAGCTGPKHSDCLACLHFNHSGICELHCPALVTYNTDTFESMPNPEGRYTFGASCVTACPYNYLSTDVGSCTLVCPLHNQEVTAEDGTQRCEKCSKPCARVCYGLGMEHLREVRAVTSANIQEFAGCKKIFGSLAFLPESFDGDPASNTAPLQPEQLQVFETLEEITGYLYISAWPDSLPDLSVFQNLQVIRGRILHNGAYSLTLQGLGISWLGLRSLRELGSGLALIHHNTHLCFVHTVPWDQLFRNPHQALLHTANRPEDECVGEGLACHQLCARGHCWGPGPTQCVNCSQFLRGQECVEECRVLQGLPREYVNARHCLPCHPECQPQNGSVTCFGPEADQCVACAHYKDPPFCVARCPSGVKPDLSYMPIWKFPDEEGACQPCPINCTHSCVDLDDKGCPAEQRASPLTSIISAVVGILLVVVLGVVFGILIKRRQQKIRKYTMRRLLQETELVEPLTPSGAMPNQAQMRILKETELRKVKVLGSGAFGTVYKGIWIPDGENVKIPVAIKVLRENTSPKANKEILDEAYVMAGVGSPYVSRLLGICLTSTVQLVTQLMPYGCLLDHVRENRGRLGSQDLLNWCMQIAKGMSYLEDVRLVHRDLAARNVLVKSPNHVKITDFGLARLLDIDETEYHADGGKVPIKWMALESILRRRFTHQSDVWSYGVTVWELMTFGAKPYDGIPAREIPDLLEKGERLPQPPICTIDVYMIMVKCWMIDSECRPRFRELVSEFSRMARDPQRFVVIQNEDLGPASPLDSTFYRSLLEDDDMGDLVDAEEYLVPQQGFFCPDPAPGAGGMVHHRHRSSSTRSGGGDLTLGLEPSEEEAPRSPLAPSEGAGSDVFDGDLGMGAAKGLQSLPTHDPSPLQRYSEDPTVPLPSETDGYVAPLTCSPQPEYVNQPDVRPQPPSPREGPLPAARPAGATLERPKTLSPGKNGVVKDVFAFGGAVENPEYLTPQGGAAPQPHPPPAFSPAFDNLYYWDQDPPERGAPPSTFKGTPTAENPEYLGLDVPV

[9] = molecular target: Proto-oncogene tyrosine-protein kinase Src (Homo sapiens, UniProt P12931); test: Inhibition of c-Src; in short: as §3
[10] = molecular target: T1, Hepatocyte growth factor receptor (Homo sapiens, UniProt P08581); test: Inhibition of c-Met phosphorylation in human H1993 cells at 0.1 to 3 uM after 4 hrs by Western blotting; format: cell-based; in short: as §1
T1 sequence (P08581 whole entry): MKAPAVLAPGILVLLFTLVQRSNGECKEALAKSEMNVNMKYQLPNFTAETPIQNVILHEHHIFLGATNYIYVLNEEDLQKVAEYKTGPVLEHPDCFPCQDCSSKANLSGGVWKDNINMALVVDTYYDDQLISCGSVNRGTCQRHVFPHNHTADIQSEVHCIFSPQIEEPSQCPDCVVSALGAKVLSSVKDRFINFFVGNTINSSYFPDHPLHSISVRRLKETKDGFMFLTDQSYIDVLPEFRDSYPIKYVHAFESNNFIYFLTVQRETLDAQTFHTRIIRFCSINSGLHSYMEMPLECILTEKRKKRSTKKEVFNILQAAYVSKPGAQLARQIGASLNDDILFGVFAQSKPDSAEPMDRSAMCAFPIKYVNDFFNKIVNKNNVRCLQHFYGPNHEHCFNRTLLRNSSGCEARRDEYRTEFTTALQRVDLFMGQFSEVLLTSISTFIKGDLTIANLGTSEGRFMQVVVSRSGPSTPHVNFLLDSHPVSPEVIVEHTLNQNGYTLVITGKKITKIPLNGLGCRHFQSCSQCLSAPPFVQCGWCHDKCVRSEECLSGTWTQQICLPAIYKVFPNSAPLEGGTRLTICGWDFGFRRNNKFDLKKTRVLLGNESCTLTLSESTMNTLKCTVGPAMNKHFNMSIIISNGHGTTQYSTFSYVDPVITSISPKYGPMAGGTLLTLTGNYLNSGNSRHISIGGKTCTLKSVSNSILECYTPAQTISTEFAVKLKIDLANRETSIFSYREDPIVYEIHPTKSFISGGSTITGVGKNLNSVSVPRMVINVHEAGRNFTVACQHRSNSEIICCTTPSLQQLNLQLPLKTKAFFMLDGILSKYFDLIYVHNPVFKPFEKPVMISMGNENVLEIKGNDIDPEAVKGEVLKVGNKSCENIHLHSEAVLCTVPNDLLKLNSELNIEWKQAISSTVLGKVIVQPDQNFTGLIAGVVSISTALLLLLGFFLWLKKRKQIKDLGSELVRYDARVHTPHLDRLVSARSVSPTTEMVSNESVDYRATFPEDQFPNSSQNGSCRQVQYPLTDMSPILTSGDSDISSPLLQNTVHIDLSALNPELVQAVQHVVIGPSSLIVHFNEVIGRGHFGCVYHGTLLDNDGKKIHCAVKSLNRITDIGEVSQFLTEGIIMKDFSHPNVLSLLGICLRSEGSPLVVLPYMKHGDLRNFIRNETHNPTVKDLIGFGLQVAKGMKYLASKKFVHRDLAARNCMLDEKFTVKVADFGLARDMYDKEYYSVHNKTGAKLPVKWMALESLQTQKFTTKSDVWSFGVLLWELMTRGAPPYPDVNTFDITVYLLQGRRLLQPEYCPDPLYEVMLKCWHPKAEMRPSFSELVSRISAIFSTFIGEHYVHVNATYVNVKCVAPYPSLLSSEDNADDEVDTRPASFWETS

[11] = molecular target: Hepatocyte growth factor receptor (Mus musculus) (UniProt P16056); test: Inhibition of TPR-c-Met phosphorylation expressed in mouse BAF3 cells at 0.1 to 3 uM after 4 hrs by Western blotting; format: cell-based; in short: as §1
[12] = molecular target: Hepatocyte growth factor receptor (Mus musculus) (UniProt P16056); test: Inhibition of TPR-c-Met phosphorylation expressed in mouse BAF3 cells assessed as ERK1/2 phosphorylation at 0.1 to 3 uM after 4 hrs by Western blotting; format: cell-based
In short: (§4)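 Exponentially growing cells were exposed to compound for 4 h at 37 °C and lysed in SDS sample buffer. Lysates were resolved on 10% SDS-PAGE and blotted. Blots were probed for phospho- and total ERK1/2 and AKT, with GAPDH loading control, and detected by ECL.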

[13] = molecular target: Hepatocyte growth factor receptor (Mus musculus) (UniProt P16056); test: Inhibition of TPR-c-Met phosphorylation expressed in mouse BAF3 cells assessed as AKT phosphorylation at 0.1 to 3 uM after 4 hrs by Western blotting; format: cell-based; in short: as §4
SNU-5 = test: Antiproliferative activity against human SNU5 cells after 72 hrs; conditions: SNU-5, 72 h
Mus musculus = test: Toxicity in mouse NIH/3T3 cells expressing TPR-Met xenografted nude mouse assessed as reduction in body weight at 100 mg/kg, ip qd for 14 days; format: organism-based, NIH3T3; parameters: dose 100 mg/kg, route intraperitoneal; conditions: in vivo, 336 h
Ephrin type-B receptor 2 = Ephrin type-B receptor 2 (Homo sapiens, UniProt P29323); test: Inhibition of EPH-B2; in short: as §3
[14] = molecular target: Insulin-like growth factor 1 receptor (Homo sapiens, UniProt P08069); test: Inhibition of IGF1R
[15] = molecular target: T1, Hepatocyte growth factor receptor; test: Inhibition of c-Met phosphorylation in human MKN45 cells at 0.1 to 3 uM after 4 hrs by Western blotting; format: cell-based; conditions: MKN-45; in short: as §1

Sequence of Hepatocyte growth factor receptor (Mus musculus) (P16056 whole entry): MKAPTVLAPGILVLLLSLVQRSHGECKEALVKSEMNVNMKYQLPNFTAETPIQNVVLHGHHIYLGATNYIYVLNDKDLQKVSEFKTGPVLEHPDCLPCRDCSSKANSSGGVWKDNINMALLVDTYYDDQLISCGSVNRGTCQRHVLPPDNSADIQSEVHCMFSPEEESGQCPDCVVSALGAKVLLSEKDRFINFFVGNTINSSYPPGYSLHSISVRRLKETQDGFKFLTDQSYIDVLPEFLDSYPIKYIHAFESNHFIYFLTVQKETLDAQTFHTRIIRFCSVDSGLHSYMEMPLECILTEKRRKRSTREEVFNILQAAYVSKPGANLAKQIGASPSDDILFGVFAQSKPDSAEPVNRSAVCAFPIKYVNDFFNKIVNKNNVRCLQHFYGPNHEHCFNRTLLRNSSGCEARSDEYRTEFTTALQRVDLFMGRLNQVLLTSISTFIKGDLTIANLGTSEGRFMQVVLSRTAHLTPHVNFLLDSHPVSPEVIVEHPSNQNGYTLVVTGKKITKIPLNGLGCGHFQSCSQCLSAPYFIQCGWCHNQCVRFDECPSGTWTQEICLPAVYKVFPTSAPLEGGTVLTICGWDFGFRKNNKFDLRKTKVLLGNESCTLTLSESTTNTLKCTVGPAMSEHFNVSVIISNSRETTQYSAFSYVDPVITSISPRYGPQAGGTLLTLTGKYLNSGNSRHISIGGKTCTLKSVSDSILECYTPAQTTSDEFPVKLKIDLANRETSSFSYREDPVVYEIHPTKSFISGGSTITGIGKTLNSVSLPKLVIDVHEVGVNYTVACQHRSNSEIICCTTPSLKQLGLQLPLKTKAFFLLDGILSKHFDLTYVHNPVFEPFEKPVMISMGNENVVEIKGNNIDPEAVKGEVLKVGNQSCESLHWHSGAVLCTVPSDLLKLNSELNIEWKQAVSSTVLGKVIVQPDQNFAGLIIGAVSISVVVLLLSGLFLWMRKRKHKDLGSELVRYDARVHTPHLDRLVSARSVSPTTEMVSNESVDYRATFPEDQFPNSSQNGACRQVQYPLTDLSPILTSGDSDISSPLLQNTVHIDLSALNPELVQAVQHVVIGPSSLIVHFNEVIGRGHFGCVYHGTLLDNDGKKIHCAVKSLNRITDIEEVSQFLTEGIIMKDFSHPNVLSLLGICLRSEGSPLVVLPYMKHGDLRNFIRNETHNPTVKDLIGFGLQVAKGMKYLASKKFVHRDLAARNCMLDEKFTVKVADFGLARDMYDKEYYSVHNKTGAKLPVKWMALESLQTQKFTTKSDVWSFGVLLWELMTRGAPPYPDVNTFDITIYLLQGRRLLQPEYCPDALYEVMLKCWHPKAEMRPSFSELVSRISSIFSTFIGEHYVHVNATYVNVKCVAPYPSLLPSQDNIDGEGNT

inhibition [1]: Dose-dependent effect | AUC(0-inf) [4]: 2100 ng·h/mL | IC50 [5]: > 10 µM | IC50 [6]: > 10 µM | IC50 [7]: > 10 µM | IC50 [8]: > 10 µM | IC50 [9]: > 10 µM | inhibition [10]: Active | inhibition [11]: Active | inhibition [12]: Active | inhibition [13]: Active | IC50 (SNU-5): 1 µM | IC50 (Ephrin type-B receptor 2): > 10 µM | IC50 [14]: > 10 µM | inhibition [15]: Active
SMILES: CC(=O)N1CCN(c2cnc3cc(C(F)(F)F)cc(NCc4cccc([N+](=O)[O-])c4)c3c2)CC1
IC50 (NIH3T3 [2]): 2 µM | IC50 (NIH3T3 [3]): ≥ 50 µM | Activity (Mus musculus): Non-toxic
